Test results from ChEMBL document CHEMBL1150415 (J Med Chem, 2008).
The source made the active and inactive calls. The rule behind the calls is not given here.

How the values were obtained:
[1] = molecular target: T1, Cytosolic phospholipase A2 gamma (Homo sapiens) (UniProt Q9UP65); test: Inhibition of cytosolic phospholipase A2gamma at 0.5 uM
T1 sequence (whole entry): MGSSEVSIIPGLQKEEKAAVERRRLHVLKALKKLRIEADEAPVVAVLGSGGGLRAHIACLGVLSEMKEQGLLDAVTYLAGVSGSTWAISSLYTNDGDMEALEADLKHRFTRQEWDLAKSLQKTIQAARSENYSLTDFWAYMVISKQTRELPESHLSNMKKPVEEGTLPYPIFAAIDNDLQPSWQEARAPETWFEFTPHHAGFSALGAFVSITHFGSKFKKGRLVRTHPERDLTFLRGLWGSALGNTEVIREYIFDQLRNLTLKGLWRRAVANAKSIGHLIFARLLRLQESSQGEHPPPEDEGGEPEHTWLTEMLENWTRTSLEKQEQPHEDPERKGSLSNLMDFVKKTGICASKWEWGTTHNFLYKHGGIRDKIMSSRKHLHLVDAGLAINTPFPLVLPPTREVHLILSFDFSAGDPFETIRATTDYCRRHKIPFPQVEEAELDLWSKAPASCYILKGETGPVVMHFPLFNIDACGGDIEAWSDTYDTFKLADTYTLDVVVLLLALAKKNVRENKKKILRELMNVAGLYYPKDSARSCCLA
Summary of the method: (§1)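 Isolated enzyme activity on PAPC (1-palmitoyl-2-arachidonoyl-sn-glycero-3-phosphocholine) liposome substrate.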

[2] = system: MC9; test: Inhibition of PGF2apha production in arachidonic acid-stimulated mouse MC9 cells; format: functional, cell-based
[3] = Inhibition of cytosolic phospholipase A2alpha at 0.020 uM; summary of the method: as §1
[4] = system: Blood; test: Inhibition of PAF production in human whole blood at 0.15 uM; format: functional
Summary of the method: (§2)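 Human whole blood stimulated with calcium ionophore A23187 at 30 µM. Several arachidonic acid metabolites (LTB4, PGE2, PGF2α, TXB2) and PAF production were quantified.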

[5] = system: Rattus norvegicus; test: Inhibition of carrageenan-induced paw edema in po dosed Sprague-Dawley rat administered 2 hrs before carrageenan challenge; format: functional
[6] = molecular target: Prostaglandin G/H synthase 2, cyclooxygenase-2 (Homo sapiens) (UniProt P35354); test: Inhibition of COX2-dependent PGE2 production in IL1B stimulated human A549 cells at 0.040 uM
[7] = Plasma concentration in adjuvant-induced arthritis Lewis rat model at 50 mg/kg, po after 16 hrs; format: ADME, organism-based; parameters: dose 50 mg/kg, route oral
[8] = system: Blood; test: Inhibition of PGE2 production in human whole blood at 0.15 uM; format: functional; summary of the method: as §2
[9] = system: Rattus norvegicus; test: Reduction in synovitis damage in Freund's adjuvant-induced arthritis Lewis rat model at 50 mg/kg, po for 11 days; format: functional, organism-based; parameters: dose 50 mg/kg
Summary of the method: (§3)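 Arthritis was induced in Lewis rats by intradermal complete Freund's adjuvant at the base of the tail. Oral treatment began on day 8, when mean clinical joint scores were 12, and continued for 11 days. Tarsal joints were taken at necropsy and lesions were scored histologically in blinded fashion.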

[10] = system: Rattus norvegicus; test: Reduction in cartilage damage in Freund's adjuvant-induced arthritis Lewis rat model at 5 mg/kg, po for 11 days; format: functional, organism-based; parameters: dose 5 mg/kg; summary of the method: as §3
[11] = Inhibition of cytosolic phospholipase A2alpha
[12] = Plasma concentration in adjuvant-induced arthritis Lewis rat model at 50 mg/kg, po after 4 hrs; format: ADME, organism-based; parameters: dose 50 mg/kg, route oral
[13] = system: MC9; test: Inhibition of PGF2alpha production in mouse MC9 cells; format: functional, cell-based
[14] = Plasma concentration in collagen-induced arthritis mouse model at 100 mg/kg, po twice daily after 3 hrs; format: ADME, organism-based; parameters: dose 100 mg/kg, route oral
[15] = system: Rattus norvegicus; test: Reduction in synovitis damage in Freund's adjuvant-induced arthritis Lewis rat model at 5 mg/kg, po for 11 days; format: functional, organism-based; parameters: dose 5 mg/kg; summary of the method: as §3
[16] = system: MC9; test: Inhibition of LTB4 production in mouse MC9 cells; format: functional, cell-based
[17] = system: Ovis aries; test: Inhibition of acute hyperresponsiveness in Ascaris Suum antigen-induced reversible airway bronchoconstriction sheep model assessed as reduction in lung resistance at 10 mg/kg, po bid administered and measured after 16 hrs
[18] = Plasma concentration in adjuvant-induced arthritis Lewis rat model at 5 mg/kg, po after 16 hrs; format: ADME, organism-based; parameters: dose 5 mg/kg, route oral
[19] = system: Rattus norvegicus; test: Inhibition of PGE2 production in carrageenan-stimulated orally dosed rat air pouch model after 6 hrs; format: functional; details: po
Summary of the method: (§4)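 Carrageenan was injected into a preformed air pouch 2 h after oral drug. Pouch contents were removed 6 h later and PGE2 was quantified.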

[20] = Plasma concentration in adjuvant-induced arthritis Lewis rat model at 25 mg/kg, po after 4 hrs; format: ADME, organism-based; parameters: dose 25 mg/kg, route oral
[21] = Oral bioavailability in rat; format: ADME, organism-based; details: in vivo
[22] = Inhibition of secreted phospholipase A2 at 0.5 uM
Summary of the method: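 Type II secreted PLA2 activity measured with PAPE (1-palmitoyl-2-arachidonoyl-sn-glycero-3-phosphoethanolamine) liposomes as substrate.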

[23] = Plasma concentration in adjuvant-induced arthritis Lewis rat model at 25 mg/kg, po after 16 hrs; format: ADME, organism-based; parameters: dose 25 mg/kg, route oral
[24] = system: Blood; test: Inhibition of PGF2alpha production in human whole blood at 0.15 uM; format: functional; summary of the method: as §2
[25] = Plasma concentration in adjuvant-induced arthritis Lewis rat model at 5 mg/kg, po after 4 hrs; format: ADME, organism-based; parameters: dose 5 mg/kg, route oral
[26] = molecular target: T2, Cytosolic phospholipase A2 beta (Homo sapiens) (UniProt P0C869); test: Inhibition of cytosolic phospholipase A2beta at 0.5 uM; summary of the method: as §1
T2 sequence (whole entry): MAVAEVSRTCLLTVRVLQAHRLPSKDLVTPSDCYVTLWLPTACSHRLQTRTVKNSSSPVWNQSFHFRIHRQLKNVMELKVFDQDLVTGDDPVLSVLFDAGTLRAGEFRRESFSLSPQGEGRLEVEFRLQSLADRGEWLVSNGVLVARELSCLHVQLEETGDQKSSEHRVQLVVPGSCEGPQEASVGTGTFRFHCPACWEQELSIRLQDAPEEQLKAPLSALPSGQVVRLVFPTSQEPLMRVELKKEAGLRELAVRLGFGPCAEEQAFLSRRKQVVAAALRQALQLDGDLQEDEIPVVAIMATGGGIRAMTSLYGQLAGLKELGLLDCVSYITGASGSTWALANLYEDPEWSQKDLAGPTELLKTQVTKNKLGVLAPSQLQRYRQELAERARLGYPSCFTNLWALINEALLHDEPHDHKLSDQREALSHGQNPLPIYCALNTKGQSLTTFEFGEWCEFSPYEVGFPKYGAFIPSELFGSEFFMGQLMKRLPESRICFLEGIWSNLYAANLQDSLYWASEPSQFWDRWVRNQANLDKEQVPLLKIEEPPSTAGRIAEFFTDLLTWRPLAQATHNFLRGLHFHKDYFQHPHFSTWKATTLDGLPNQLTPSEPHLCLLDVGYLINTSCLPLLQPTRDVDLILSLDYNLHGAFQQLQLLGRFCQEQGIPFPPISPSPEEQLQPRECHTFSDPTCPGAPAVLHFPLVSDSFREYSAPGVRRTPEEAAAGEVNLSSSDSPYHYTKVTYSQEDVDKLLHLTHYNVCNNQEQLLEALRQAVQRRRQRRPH

[27] = molecular target: Prostaglandin G/H synthase 2, cyclooxygenase-2 (Homo sapiens) (UniProt P35354); test: Inhibition of COX2-dependent PGE2 production in IL1B stimulated human A549 cells at 1 uM in presence of arachidonic acid
[28] = system: Rattus norvegicus; test: Reduction in cartilage damage in Freund's adjuvant-induced arthritis Lewis rat model at 50 mg/kg, po for 11 days; format: functional, organism-based; parameters: dose 50 mg/kg; summary of the method: as §3
[29] = Inhibition of cytosolic phospholipase A2alpha by GLU micelle assay
Summary of the method: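 Micellar assay with 7-hydroxycoumarinyl-γ-linolenate (GLU) substrate, presenting inhibitor and substrate to the enzyme in high-lipid micelles. Each run gives the mean of duplicate assays, and values come from at least two runs.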

[30] = system: Mus musculus; test: Plasma concentration in collagen-induced arthritis mouse model at 100 mg/kg, po twice daily after 12 to 14 hrs; format: ADME, organism-based; parameters: dose 100 mg/kg, route oral; details: in vivo
[31] = system: Blood; test: Inhibition of LTB4 production in human whole blood at 0.15 uM; format: functional; summary of the method: as §2
[32] = system: Ovis aries; test: Effect on late asthmatic response in Ascaris Suum antigen-induced reversible airway bronchoconstriction sheep model assessed as reduction in lung resistance at 10 mg/kg, po bid administered 2 hrs before antigen challenge measured 5 to 8 hrs after challenge; format: functional; parameters: scale not given: the % may be the effect or the level left
[33] = system: Rattus norvegicus; test: Reduction in cartilage damage in Freund's adjuvant-induced arthritis Lewis rat model at 25 mg/kg, po for 11 days; format: functional, organism-based; parameters: dose 25 mg/kg; summary of the method: as §3
[34] = system: Blood; test: Inhibition of TXB2 production in human whole blood at 0.15 uM; format: functional; summary of the method: as §2
[35] = system: Rattus norvegicus; test: Reduction in synovitis damage in Freund's adjuvant-induced arthritis Lewis rat model at 25 mg/kg, po for 11 days; format: functional, organism-based; parameters: dose 25 mg/kg; summary of the method: as §3
[36] = Plasma concentration in collagen-induced arthritis mouse model at 100 mg/kg, po twice daily after 1.5 hrs; format: ADME, organism-based; parameters: dose 100 mg/kg, route oral
[37] = system: Blood; test: Inhibition of TXB2 production in Sprague-Dawley rat whole blood; format: functional, tissue-based
Summary of the method: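 Rat whole blood stimulated with calcium ionophore A23187 at 5 µM, with thromboxane B2 measured. Each run gives the mean of triplicate assays, and values come from at least two runs.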

[38] = system: Rattus norvegicus; test: Inhibition of PGE2 production in carrageenan-stimulated rat air pouch model at 5 mg/kg, po after 6 hrs; format: functional; summary of the method: as §4
[39] = Ratio of AUC in Sprague-Dawley rat at 25 mg/kg, po to IC50 for TXB2 production in Sprague-Dawley rat whole blood; format: functional

Chain of Prostaglandin G/H synthase 2, cyclooxygenase-2 (Homo sapiens) (P35354 whole entry, looked up): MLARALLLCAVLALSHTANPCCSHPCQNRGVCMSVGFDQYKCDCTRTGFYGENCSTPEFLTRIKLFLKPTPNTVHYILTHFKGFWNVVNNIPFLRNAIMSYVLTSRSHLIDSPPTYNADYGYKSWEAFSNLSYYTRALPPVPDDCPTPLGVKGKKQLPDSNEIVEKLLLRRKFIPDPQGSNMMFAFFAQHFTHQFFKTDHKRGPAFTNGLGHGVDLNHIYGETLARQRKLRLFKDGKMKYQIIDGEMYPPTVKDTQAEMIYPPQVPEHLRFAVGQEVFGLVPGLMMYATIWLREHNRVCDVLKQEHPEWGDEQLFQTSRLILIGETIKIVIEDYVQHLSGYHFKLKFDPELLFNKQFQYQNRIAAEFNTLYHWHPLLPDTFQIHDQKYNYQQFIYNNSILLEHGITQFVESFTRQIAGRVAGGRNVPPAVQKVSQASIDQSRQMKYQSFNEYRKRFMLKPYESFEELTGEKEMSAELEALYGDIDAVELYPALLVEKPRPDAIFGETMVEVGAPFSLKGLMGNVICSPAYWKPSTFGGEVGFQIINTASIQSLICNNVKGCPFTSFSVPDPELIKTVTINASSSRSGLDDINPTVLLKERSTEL

## O=C(O)c1ccc(CCCc2c(CCNS(=O)(=O)Cc3ccc(Cl)c(Cl)c3)n(C(c3ccccc3)c3ccccc3)c3ccc(Cl)cc23)cc1 [EFIPLADIB]
[1]
  Activity: inactive
[2]
  IC50: 900 nM
[3]
  inhibition: > 90%
[4]
  inhibition at 0.15 µM: 50%
[5]
  ED50: 35 mg/kg
[6]
  inhibition: > 95%
[7]
  concentration at 16 h: 692 ng/mL
[8]
  inhibition at 0.15 µM: 78%
[9]
  Activity: Active
[10]
  Activity: Active
[11]
  IC50: < 10 nM
[12]
  concentration at 4 h: 3600 ng/mL
[13]
  IC50: 20 nM
[14]
  concentration at 3 h: 7200 ng/mL
[15]
  Activity: Active
[16]
  IC50: 20 nM
[17]
  Activity: Active
[18]
  concentration at 16 h: 34 ng/mL
[19]
  ED50: 6 mg/kg
[20]
  concentration at 4 h: 1130 ng/mL
[21]
  bioavailability: 6%
[22]
  Activity: inactive
[23]
  concentration at 16 h: 166 ng/mL
[24]
  inhibition at 0.15 µM: 66%
[25]
  concentration at 4 h: 147 ng/mL
[26]
  Activity: inactive
[27]
  Activity: inactive
[28]
  Activity: Active
[29]
  IC50: 40 nM
[30]
  Cp: 2315 ng/mL
[31]
  inhibition at 0.15 µM: 64%
[32]
  Activity: 50%
[33]
  Activity: Active
[34]
  inhibition at 0.15 µM: 57%
[35]
  Activity: Active

## O=C(O)c1ccc(OCCc2c(CCNS(=O)(=O)Cc3ccc(Cl)c(Cl)c3)n(C(c3ccccc3)c3ccccc3)c3ccc(Cl)cc23)cc1 [ECOPLADIB]
[5]
  ED50: 40 mg/kg
[36]
  concentration at 1.5 h: 4080 ng/mL
[19]
  ED50: 10 mg/kg
[37]
  IC50: 160 nM
[38]
  inhibition in vivo at 5 mg/kg: < 10%
[29]
  IC50: 150 nM
[39]
  Ratio: 18 h
[30]
  Cp: 531 ng/mL
